Results reported in PubChem BioAssay.
Activity calls are given as the source filed them. Cut-off read from the data, not from the text of the source, unless noted: active = inhibition above about 31%; inactive = the rest.

Columns and labels:
[1] = HUVEC growth inhibition – cell-based, human, primary screen (AID 575;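 active = viability at or below 30% in both replicate assays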;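 note: 100% = median of untreated cell wells with 0.1% DMSO on each plate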); settings: HUVEC proliferation, CellTiter-Glo luminescence, 72 h; at 10 µM; stronger effect = lower value
Method in brief: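 Test system: primary human umbilical vein endothelial cells. Quantity: 1250 cells/well. Compound: single 10 µM dose, 0.1% DMSO, from 5x medium stock. Timing: 72 h treatment at 37 °C. Detection: ATP-based CellTiter-Glo luminescent read. Benchmarks: vehicle and MePR control wells. Format: 384-well plates coated with collagen.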

[2] = growth inhibitors of H69AR lung tumor, primary screen, human, duplicate replicates (AID 580;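 active = viability at or under a set limit in both replicates, limit being median viability minus 3 SD, cut at about 48% in these data, passing the limit was not always enough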;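 note: 100% = mean luminescence of untreated wells and 0% = no signal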); settings: H69AR lung tumor cells viability, ATP luminescence, 72 h; at 10 µM; stronger effect = lower value
[3] = reversal of MRP1-mediated doxorubicin resistance, pilot screen, H69AR cells, doxorubicin co-treatment (AID 601;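 active = viability loss from added drug above about 55%, and viability with drug at most 40%, in both replicates, limit read from the data, passing the limit was not always enough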); settings: CellTiter-Glo, 72 h, at 10 µM; for differential viability (reversal): stronger effect = higher value
[4] = 384-well plate pilot, post-Golgi transport modulator project, inhibition of yeast transport mutant growth (AID 636); settings: absorbance 615 nm, about 18 h, stronger effect = higher value
[5] = growth suppression of yeast trafficking mutant, preliminary HTS, modulators of trafficking downstream of Golgi apparatus project, 1536-format plate, OD 615 nm (AID 637; in the data active = inhibition above about 30%); settings: yeast transport mutant growth, absorbance 615 nm, 18 h; stronger effect = higher value
[6] = H69AR cells + 2 uM doxorubicin, measured here: viability with 2 uM doxorubicin, stronger effect = lower value
[7] = H69AR cells, compound alone cytotoxicity

Compound | viability [1] | viability [2] | differential viability (reversal) ([3]; H69AR cells + 2 uM doxorubicin) | viability [3, 6] | viability [3, 7] | inhibition [4] | inhibition [5]
Cc1cccc(NC(=O)c2oc3c(c2C)C(=O)CC(C)(C)C3)n1 | 106% (inactive) | 92.3% (inactive) | 9.28% (inactive) | 83% | 92.3% | -6.27% (inactive) | -3.49% (inactive)
CCOc1ccccc1OCCn1nnc2ccccc21 | 101% (inactive) | 98.7% (inactive) | 18.4% (inactive) | 80.3% | 98.7% | -5.73% (inactive) | 5.24% (inactive)
O=C(CN(CC1CCCO1)C(=O)CCC(=O)Nc1ccccn1)NCC1CCCO1 (stereo not given) | 103% (inactive) | 100% (inactive) | 11.8% (inactive) | 88.2% | 100% | -7.73% (inactive) | -3.97% (inactive)
C=Cn1c(N2CCOCC2)nc2c1c(=O)[nH]c(=O)n2C | 98.8% (inactive) | 97.1% (inactive) | 8.31% (inactive) | 88.8% | 97.1% | -4.8% (inactive) | 1.59% (inactive)
CCn1c(Cc2ccccc2)nnc1SCC(=O)Nc1ccc(N2CCOCC2)c(Cl)c1 | 101% (inactive) | 93.8% (inactive) | -8.62% (inactive) | 102% | 93.8% | -4.67% (inactive) | 3.02% (inactive)
CC(C)NC(=O)NC(=O)COc1cccc2c1OC(C)(C)C2 | 97.1% (inactive) | 105% (inactive) | 16.9% (inactive) | 87.9% | 105% | -3.38% (inactive) | 0.79% (inactive)
O=C(NC1CC2CCC1C2)c1ccc(CN2CCOCC2)cc1 (stereo not given) | 99.9% (inactive) | 96.9% (inactive) | 2.98% (inactive) | 93.9% | 96.9% | -2.89% (inactive) | -2.7% (inactive)
CCCn1c(SCC(=O)NCc2ccco2)nc2c1c(=O)n(C)c(=O)n2C | 87.6% (inactive) | 94.4% (inactive) | 15.9% (inactive) | 78.5% | 94.4% | -7.87% (inactive) | 2.38% (inactive)
COc1ccc(C2C(C(C)=O)=C(C)N=c3s/c(=C\c4ccc5c(c4)OCO5)c(=O)n32)c(OC)c1 (stereo not given) | 77.2% (inactive) | 99.7% (inactive) | -2.84% (inactive) | 103% | 99.7% | -2.08% (inactive) | -4.76% (inactive)
CON(C)c1nc(Oc2ccc(=O)[nH]n2)nc(N(C)C)n1 | 87.6% (inactive) | 97.9% (inactive) | 11.8% (inactive) | 86.2% | 97.9% | -4.4% (inactive) | 4.44% (inactive)
O=C(O)c1ccc(-n2nnnc2Oc2ccccc2C(=O)N2CCOCC2)cc1 | 108% (inactive) | 102% (inactive) | 16.1% (inactive) | 85.7% | 102% | -1.97% (inactive) | -2.7% (inactive)
CCOC(=O)c1cc2oc(C)cc2n1CC(=O)OC1CCCCC1 | 90.9% (inactive) | 87.3% (inactive) | 0.485% (inactive) | 86.8% | 87.3% | -2.73% (inactive) | 5.24% (inactive)
CCC1(CC)C(=O)C(C)(C)C(=O)OC1c1cccs1 (stereo not given) | 120% (inactive) | 90.7% (inactive) | 5.04% (inactive) | 85.7% | 90.7% | -2.89% (inactive) | 2.86% (inactive)
CC(=O)Nc1ccc(NC2=CC(=O)CC(C)(C)C2)cc1 | 109% (inactive) | 109% (inactive) | 24.2% (inactive) | 85% | 109% | -3.38% (inactive) | 5.08% (inactive)
CC(=O)N1CCN(S(=O)(=O)c2ccc(S(=O)(=O)NCC(C)C)cc2)CC1 | 111% (inactive) | 88.5% (inactive) | 2.16% (inactive) | 86.4% | 88.5% | -5.73% (inactive) | 0.16% (inactive)
O=C(C1CCN(S(=O)(=O)c2ccc(-n3cnnn3)cc2)CC1)N1CCN(c2ccccc2)CC1 | 103% (inactive) | 94.5% (inactive) | 2.88% (inactive) | 91.6% | 94.5% | -1.43% (inactive) | 0.48% (inactive)
FC(F)(F)c1cc(-c2ccco2)nc(-n2nnc3ccccc32)n1 | 59.5% (inactive) | 79.8% (inactive) | 1.45% (inactive) | 78.3% | 79.8% | -0.91% (inactive) | 0.32% (inactive)
O=C1CCCc2c1nn(-c1ccccc1)[n+]2[O-] | 110% (inactive) | 98.1% (inactive) | 1.57% (inactive) | 96.5% | 98.1% | -5.33% (inactive) | -5.4% (inactive)
CC1(C)CC(=O)C=C(NCCN2CCN(C(=O)Nc3ccccc3)CC2)C1 | 103% (inactive) | 96.4% (inactive) | 6.64% (inactive) | 89.8% | 96.4% | -5.07% (inactive) | 3.97% (inactive)
Cc1ccc(OCc2nnc(SCC(=O)Nc3ccc4c(c3)OCO4)n2C)cc1 | 91.2% (inactive) | 76.9% (inactive) | -22.4% (inactive) | 99.3% | 76.9% | -7.07% (inactive) | 6.98% (inactive)
